Data published in ChEMBL document CHEMBL4699451, “Discovery of BIIB068: A Selective, Potent, Reversible Bruton's Tyrosine Kinase Inhibitor as an Orally Efficacious Agent for Autoimmune Diseases” (J Med Chem, 2020).
pIC50: −log10 of the molar value. Converted amounts (≈) assume the structure as drawn.

Assays:
[1] = Stability in Beagle dog plasma assessed as parent compound remaining after 6 hrs; assay type: ADME, cell-free, Canis lupus familiaris; conditions: read-out: Stabilty
In short: (§1)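 Compound incubated in plasma for 6 hours, then percentage of parent compound remaining determined.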

[2] = Cmax in cynomolgus monkey at 5 mg/kg, po; assay type: ADME, organism-based, Macaca fascicularis; parameters: route oral, dose 5 mg/kg; conditions: in vivo
Cytochrome P450 2B6 = biological target: T1, Cytochrome P450 2B6 (Homo sapiens, UniProt P20813); assay: Induction of CYP2B6 in human hepatocytes up to 50 uM; assay type: ADME, cell-based, Hepatocyte
T1 sequence (P20813 whole entry): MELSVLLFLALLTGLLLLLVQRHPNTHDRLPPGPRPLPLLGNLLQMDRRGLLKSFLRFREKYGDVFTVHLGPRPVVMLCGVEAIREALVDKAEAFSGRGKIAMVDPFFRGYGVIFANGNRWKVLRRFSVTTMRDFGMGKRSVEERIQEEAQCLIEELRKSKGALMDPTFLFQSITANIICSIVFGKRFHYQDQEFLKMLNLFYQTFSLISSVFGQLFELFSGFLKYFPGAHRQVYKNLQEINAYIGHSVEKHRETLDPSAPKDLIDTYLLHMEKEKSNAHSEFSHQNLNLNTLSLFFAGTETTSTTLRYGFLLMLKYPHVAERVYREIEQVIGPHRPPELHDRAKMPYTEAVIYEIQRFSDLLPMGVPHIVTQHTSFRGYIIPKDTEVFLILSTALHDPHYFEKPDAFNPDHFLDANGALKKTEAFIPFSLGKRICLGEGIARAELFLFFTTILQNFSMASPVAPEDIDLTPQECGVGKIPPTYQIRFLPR
In short: (§2)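 Sandwich-cultured human hepatocytes exposed at concentrations up to 50 μM; induction of CYP1A2, 2B6 and 3A4 assessed.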

[3] = Oral bioavailability in rat at 5 mg/kg; assay type: ADME, organism-based; conditions: in vivo
In short: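 Oral dosing in rats; vehicle 0.1% CMC/0.2% Tween-80.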

Cytochrome P450 1A2 [4] = biological target: T2, Cytochrome P450 1A2 (Homo sapiens, UniProt P05177); assay: Inhibition of CYP1A2 in human liver microsomes using phenacetin as substrate measured after 15 mins in presence of NADPH by LC-MS/MS analysis; assay type: ADME
T2 sequence (P05177 whole entry): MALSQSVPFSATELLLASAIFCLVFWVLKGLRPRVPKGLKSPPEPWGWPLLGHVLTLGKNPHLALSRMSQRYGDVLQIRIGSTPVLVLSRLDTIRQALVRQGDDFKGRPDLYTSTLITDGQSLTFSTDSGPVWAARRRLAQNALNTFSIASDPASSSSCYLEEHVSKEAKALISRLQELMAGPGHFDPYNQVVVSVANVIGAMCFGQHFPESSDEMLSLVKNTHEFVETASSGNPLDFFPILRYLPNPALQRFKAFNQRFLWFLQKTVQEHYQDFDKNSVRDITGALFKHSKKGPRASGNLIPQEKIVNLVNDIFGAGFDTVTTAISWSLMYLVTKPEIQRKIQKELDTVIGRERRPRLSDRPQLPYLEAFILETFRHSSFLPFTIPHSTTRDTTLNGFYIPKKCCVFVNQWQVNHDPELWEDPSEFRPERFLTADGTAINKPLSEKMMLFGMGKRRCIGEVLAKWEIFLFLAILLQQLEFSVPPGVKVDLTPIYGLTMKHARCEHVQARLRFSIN

Cytochrome P450 1A2 [5] = biological target: T2, Cytochrome P450 1A2; assay: Induction of CYP1A2 in human hepatocytes up to 50 uM; assay type: ADME, cell-based, Hepatocyte; in short: as §2
[6] = Toxicity in Sprague-Dawley rat assessed as effect on food consumption measured up to 13 weeks; conditions: in vivo, 2184 h
In short: (§3)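 GLP toxicity studies lasting up to 13 weeks, run in Sprague-Dawley rats and cynomolgus monkeys.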

[7] = Toxicity in cynomolgus monkey assessed as effect on clinical pathology measured up to 13 weeks; parameters: species or system Macaca fascicularis; conditions: in vivo, 2184 h; in short: as §3
[8] = Half life in dog at 1 mg/kg, iv; assay type: ADME, organism-based, Canis lupus familiaris; conditions: in vivo
[9] = Aqueous solubility of compound in simulated gastric fluid at pH 2 by HPLC method; assay type: physicochemical
[10] = Toxicity in cynomolgus monkey assessed as histopathological changes measured up to 13 weeks; parameters: species or system Macaca fascicularis; conditions: in vivo, 2184 h; in short: as §3
[11] = Tmax in human at 10 to 120 mg administered orally using tablet form of sample; assay type: ADME; conditions: in vivo, po, dose 10-120 mg
In short: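 Single ascending oral tablet doses from 10 mg up to 120 mg given to healthy volunteers; plasma concentration followed over time after dosing.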

[12] = Cmax in rat at 5 mg/kg, po; assay type: ADME, organism-based; parameters: route oral, dose 5 mg/kg; conditions: in vivo
Cytochrome P450 2C19 = Cytochrome P450 2C19 (Homo sapiens, UniProt P33261); assay: Inhibition of CYP2C19 in human liver microsomes using S-mephenytoin as substrate measured after 30 mins in presence of NADPH by LC-MS/MS analysis; assay type: ADME
Cytochrome P450 3A4 [13] = biological target: T3, Cytochrome P450 3A4 (Homo sapiens, UniProt P08684); assay: Inhibition of CYP3A4 in human liver microsomes using midazolam as substrate measured after 15 mins in presence of NADPH by LC-MS/MS analysis; assay type: ADME
[14] = Toxicity in Sprague-Dawley rat assessed as effect on gross pathology measured up to 13 weeks; conditions: in vivo, 2184 h; in short: as §3
Cytochrome P450 3A4 [15] = biological target: T3, Cytochrome P450 3A4; assay: Induction of CYP3A4 in human hepatocytes up to 50 uM; assay type: ADME, cell-based, Hepatocyte; in short: as §2
[16] = Toxicity in cynomolgus monkey assessed as effect on clinical sign measured up to 13 weeks; parameters: species or system Macaca fascicularis; conditions: in vivo, 2184 h; in short: as §3
[17] = Aqueous solubility of compound in simulated intestinal fluid at pH 7 by HPLC method; assay type: physicochemical
[18] = Toxicity in cynomolgus monkey assessed as change in ECG measured up to 13 weeks; parameters: species or system Macaca fascicularis; conditions: in vivo, 2184 h; in short: as §3
[19] = Stability in mouse plasma assessed as parent compound remaining after 6 hrs; assay type: ADME, cell-free; conditions: read-out: Stabilty; in short: as §1
[20] = Cmax in dog at 5 mg/kg, po; assay type: ADME, organism-based, Canis lupus familiaris; parameters: route oral, dose 5 mg/kg; conditions: in vivo
[21] = Toxicity in Sprague-Dawley rat measured up to 13 weeks; conditions: in vivo; in short: as §3
[22] = biological target: Tyrosine-protein kinase BTK (Mus musculus, UniProt P35991); assay: Inhibition of BTK in DBA1 mouse whole blood assessed as reduction in BTK phosphorylation; assay type: tissue-based
[23] = Clearance in rat at 1 mg/kg, iv relative to hepatic blood flow; assay type: ADME, organism-based; conditions: in vivo
[24] = Volume of distribution at steady state in cynomolgus monkey at 1 mg/kg, iv; assay type: ADME, organism-based, Macaca fascicularis; conditions: in vivo, read-out: Vdss
In short: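 Intravenous dosing at 1 mg/kg; vehicle 70:30 PEG-400:H2O solution.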

[25] = AUC in cynomolgus monkey at 5 mg/kg, po; assay type: ADME, organism-based, Macaca fascicularis; parameters: dose 5 mg/kg; conditions: in vivo
[26] = Lipophilicity, log D of compound at pH 7.4 by shake flask method; assay type: physicochemical; conditions: buffer
[27] = Clearance in rat at 1 mg/kg, iv; assay type: ADME, organism-based; conditions: in vivo
[28] = Oral bioavailability in dog at 5 mg/kg; assay type: ADME, organism-based, Canis lupus familiaris; conditions: in vivo
[29] = AUC in dog at 5 mg/kg, po; assay type: ADME, organism-based, Canis lupus familiaris; parameters: dose 5 mg/kg; conditions: in vivo
[30] = Toxicity in Sprague-Dawley rat assessed as effect on clinical pathology measured up to 13 weeks; conditions: in vivo, 2184 h; in short: as §3
Cytochrome P450 2D6 = Cytochrome P450 2D6 (Homo sapiens, UniProt P10635); assay: Inhibition of CYP2D6 in human liver microsomes using dextromethorphan as substrate measured after 15 mins in presence of NADPH by LC-MS/MS analysis; assay type: ADME
[31] = Toxicity in Sprague-Dawley rat assessed as histopathological changes measured up to 13 weeks; conditions: in vivo, 2184 h; in short: as §3
[32] = Stability in cynomolgus monkey plasma assessed as parent compound remaining after 6 hrs; assay type: ADME, cell-free, Macaca fascicularis; conditions: read-out: Stabilty; in short: as §1

T3 sequence (P08684 whole entry): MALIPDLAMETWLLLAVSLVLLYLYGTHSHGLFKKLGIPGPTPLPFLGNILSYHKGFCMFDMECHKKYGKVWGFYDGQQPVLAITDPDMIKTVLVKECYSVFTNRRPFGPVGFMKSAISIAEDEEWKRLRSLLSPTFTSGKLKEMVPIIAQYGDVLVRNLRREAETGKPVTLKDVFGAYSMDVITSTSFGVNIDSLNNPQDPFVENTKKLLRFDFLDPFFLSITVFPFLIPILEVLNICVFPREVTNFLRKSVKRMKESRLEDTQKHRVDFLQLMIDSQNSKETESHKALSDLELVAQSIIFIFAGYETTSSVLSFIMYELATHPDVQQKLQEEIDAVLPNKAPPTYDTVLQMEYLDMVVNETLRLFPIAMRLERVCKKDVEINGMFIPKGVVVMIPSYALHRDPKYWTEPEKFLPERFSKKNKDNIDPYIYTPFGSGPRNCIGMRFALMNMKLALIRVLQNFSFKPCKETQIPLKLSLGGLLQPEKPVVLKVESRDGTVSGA
Sequence of Tyrosine-protein kinase BTK (P35991 whole entry): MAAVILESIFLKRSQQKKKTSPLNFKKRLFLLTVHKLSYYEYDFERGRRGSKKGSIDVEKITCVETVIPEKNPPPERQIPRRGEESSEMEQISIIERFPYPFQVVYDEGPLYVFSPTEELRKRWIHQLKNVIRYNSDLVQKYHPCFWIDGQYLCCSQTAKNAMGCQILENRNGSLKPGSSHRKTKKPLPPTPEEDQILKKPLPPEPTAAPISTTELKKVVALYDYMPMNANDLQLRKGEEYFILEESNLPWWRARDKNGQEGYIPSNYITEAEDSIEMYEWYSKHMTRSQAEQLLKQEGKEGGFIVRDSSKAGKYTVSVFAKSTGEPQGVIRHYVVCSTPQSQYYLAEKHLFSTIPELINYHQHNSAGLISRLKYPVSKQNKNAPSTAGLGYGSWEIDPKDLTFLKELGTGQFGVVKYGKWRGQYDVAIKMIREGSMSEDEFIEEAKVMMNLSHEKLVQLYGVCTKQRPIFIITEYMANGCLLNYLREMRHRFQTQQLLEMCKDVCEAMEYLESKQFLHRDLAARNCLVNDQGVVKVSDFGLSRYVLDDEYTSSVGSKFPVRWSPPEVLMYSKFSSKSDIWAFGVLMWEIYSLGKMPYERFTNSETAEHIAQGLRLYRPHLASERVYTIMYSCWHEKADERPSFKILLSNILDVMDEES
Sequence of Cytochrome P450 2D6 (P10635 whole entry): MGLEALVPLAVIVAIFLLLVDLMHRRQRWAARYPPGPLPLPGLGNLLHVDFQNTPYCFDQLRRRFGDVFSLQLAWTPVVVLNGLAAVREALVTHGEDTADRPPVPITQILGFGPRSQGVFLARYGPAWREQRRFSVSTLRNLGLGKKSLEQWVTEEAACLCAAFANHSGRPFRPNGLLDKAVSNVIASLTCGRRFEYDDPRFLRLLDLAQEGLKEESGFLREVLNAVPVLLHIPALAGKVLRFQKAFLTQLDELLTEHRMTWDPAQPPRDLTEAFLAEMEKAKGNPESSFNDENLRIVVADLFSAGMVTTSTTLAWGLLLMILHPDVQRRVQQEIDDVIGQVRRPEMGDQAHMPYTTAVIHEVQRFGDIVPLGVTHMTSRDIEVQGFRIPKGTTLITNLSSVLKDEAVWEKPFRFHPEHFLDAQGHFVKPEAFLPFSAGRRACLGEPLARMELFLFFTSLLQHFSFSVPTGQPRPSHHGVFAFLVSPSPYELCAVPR
Sequence of Cytochrome P450 2C19 (P33261 whole entry): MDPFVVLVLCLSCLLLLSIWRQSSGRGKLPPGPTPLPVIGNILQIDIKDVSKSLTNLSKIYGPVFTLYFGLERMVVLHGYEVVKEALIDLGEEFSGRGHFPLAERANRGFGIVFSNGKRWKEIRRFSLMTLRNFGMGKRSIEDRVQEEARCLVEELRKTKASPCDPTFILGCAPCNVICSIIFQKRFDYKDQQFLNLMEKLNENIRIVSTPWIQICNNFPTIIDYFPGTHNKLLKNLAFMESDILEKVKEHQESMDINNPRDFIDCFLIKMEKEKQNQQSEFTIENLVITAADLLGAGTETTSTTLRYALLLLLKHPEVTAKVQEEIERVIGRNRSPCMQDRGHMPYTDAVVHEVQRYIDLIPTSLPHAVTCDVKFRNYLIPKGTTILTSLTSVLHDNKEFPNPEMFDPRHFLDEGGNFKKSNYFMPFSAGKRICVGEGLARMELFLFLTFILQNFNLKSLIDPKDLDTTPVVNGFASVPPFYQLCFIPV

Cc1cc(-c2ccnc(Nc3cnn(C)c3)n2)ccc1CNC(=O)N1CC(OC(C)C)C1
remaining at 6 h [1]: > 95% | Cmax [2]: 282 ng/mL | Activity (Cytochrome P450 2B6): Not Active | bioavailability [3]: 48% | pIC50 (Cytochrome P450 1A2 [4]): < 4.60 | Activity (Cytochrome P450 1A2 [5]): Not Active | Activity [6]: Non-Toxic | Activity [7]: Non-Toxic | half-life [8]: 126 min | solubility [9]: > 100 µg/mL | Activity [10]: Non-Toxic | Tmax [11]: 54 min | Cmax [12]: 2920 ng/mL | pIC50 (Cytochrome P450 2C19): < 4.60 | pIC50 (Cytochrome P450 3A4 [13]): < 4.60 | Activity [14]: Non-Toxic | Activity (Cytochrome P450 3A4 [15]): Not Active | Activity [16]: Non-Toxic | solubility [17]: 1 µg/mL (≈ 2.3 µM) | Activity [18]: Non-Toxic | remaining at 6 h [19]: > 95% | Cmax [20]: 652 ng/mL | NOAEL at 2184 h [21]: 50 mg/kg/day | pIC50 [22]: 6.77 | CL [23]: 6% | Vd [24]: 0.7 L/kg | AUC [25]: 2350 ng·h/mL | logD [26]: 2.92 | clearance [27]: 3 mL/min/kg | bioavailability [28]: 26% | AUC [29]: 1940 ng·h/mL | Activity [30]: Non-Toxic | pIC50 (Cytochrome P450 2D6): < 4.60 | Activity [31]: Non-Toxic | remaining at 6 h [32]: > 95%
